Hits are enriched below; roughly 9.6% of the tested compounds scored in any of these assays.
TNAP inh hiacc: TNAP (human) inhibition, high acceptor; 200,000 tested, 0.03% active; AID 1135; P05186; purified TNAP, CDP-star luminescence, 1 M DEA; inhibition, % at 20 µM;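 active means over 50% inhibition of tissue-nonspecific alkaline phosphatase at 20 µM in the single-dose screen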;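 further: plate controls were DMSO wells for no effect and EDTA-quenched wells as full inhibition for full effect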
Target sequence (P05186 whole entry, looked up): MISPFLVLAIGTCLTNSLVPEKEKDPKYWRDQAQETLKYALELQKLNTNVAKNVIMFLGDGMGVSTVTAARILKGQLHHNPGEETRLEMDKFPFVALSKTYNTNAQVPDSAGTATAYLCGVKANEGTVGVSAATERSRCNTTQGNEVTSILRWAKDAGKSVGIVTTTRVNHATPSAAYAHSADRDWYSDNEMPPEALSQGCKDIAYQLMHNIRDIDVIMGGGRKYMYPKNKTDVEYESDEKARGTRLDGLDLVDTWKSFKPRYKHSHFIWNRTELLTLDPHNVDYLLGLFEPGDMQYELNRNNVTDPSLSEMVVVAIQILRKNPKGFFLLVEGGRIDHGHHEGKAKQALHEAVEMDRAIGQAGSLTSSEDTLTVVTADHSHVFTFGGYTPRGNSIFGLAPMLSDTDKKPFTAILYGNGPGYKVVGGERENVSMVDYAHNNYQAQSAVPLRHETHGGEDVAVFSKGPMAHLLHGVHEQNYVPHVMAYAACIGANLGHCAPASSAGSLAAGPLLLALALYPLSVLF
TNAP inh no acc: TNAP (human) inhibition, acceptor-free conditions; purified TNAP, CDP-star luminescence, 30 min; inhibition, % at 20 µM; 200,000 tested, 0.26% active; AID 1012;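 active means tissue-nonspecific alkaline phosphatase inhibition above about 50% at 20 µM in the single-dose screen, limit read from the data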;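 further: 0% = DMSO negative control and 100% = EDTA positive control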
HCT116 bCat-KO: beta-catenin-lacking colon tumor cell growth suppression; HCT116 beta-catenin knockout viability, CellTiter-Glo, 60 h; active compounds read low; viability, % at 10 µM; 140,000 tested, 1.5% active; AID 818;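 active means viability at or under a set limit, the compound median less 4 SD, cut at about 6% in these data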;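 further: 0% = Hyamine 1622 control at 20 µM and 100% = untreated cell control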
HCT116 PTEN-null: PTEN-deleted cell growth suppression; 140,000 tested, 1.2% active; HCT116 PTEN-null viability, CellTiter-Glo, 60 h; active compounds read low; viability, % at 10 µM;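 active means viability at or below a set limit, 4 SD under the median of all tested compounds, cut at about 3.7% in these data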;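 further: PTEN knockout HCT116 line with beta catenin targeted HCT116 as companion control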
L major viab: inhibitors of Leishmania major promastigote growth. Leishmania major promastigotes, resazurin fluorescence viability. inhibition, % at 10 µM. 200,000 tested, 9% active. AID 1063; in the data active means inhibition above about 50%;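 further: promastigotes grown with compound for 44 hours at 28 °C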
TNAP act hiacc: activators of human TNAP at high phosphate acceptor concentration. AID 1136. activation factor at 20 µM. 200,000 tested, under 10 active. P05186. purified TNAP, CDP-star luminescence, 1 M DEA, 30 min; active compounds read high; 0 = EDTA background, 1 = DMSO-only activity;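 active means activation factor at least 2 at 20 µM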
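Assay system: human TNAP; Input: enzyme diluted 1/800 final; Reagent: CDP-star luminogenic substrate at 100 µM final; Timing: 30 min, room temperature; Signal: luminescence; Evaluation: TNAP activation factor scaled between EDTA and DMSO control wells.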
Lmaj promast 1uM: inhibitors of Leishmania major promastigote growth, repeat at 1 uM. shares compounds with L major viab. L. major promastigote growth, resazurin fluorescence, 48 h. inhibition, % at 1 µM. 1,100 tested, 13% active;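 active means inhibition above about 50% in both repeat tests, limit read from the data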
* hit, by the source's call; ? = inconclusive; · = not tested or not shown.

SMILES	TNAP inh hiacc	TNAP inh no acc	HCT116 bCat-KO	HCT116 PTEN-null	L major viab	TNAP act hiacc	Lmaj promast 1uM
CCc1ccc(C(C)NC(=O)/C=C/c2ccc(Br)cc2)cc1 (stereo not given)	-4.5	-6.9	84.4	92.6	-6.0	1	·
Cc1ccc(NC(=O)O/N=C2\CCCCC2c2ccc([N+](=O)[O-])cc2[N+](=O)[O-])cc1 (stereo not given)	-0.2	4.0	76.0	77.4	99.2*	1	15.3
O=C(COC(=O)c1ccc([N+](=O)[O-])o1)Nc1cccc2ccccc12	-1.7	-11.5	·	·	-16.7	1	·
Cc1ccc2[nH]c3c(c2c1)CCc1cn[nH]c1-3	3.5	6.0	51.0	61.9	51.6*	1	-7.7
O=C(CSc1nc(-c2ccccc2F)nc2nc[nH]c12)Nc1c(Cl)cc(Cl)cc1Cl	-2.4	-8.7	100.9	102.5	-5.8	1	·
Cn1nc(-c2ccc(Cl)cc2)nc2c(=O)n(C)c(=O)nc1-2	-1.2	-5.1	79.5	86.1	50.3*	1	80.6*
COc1ccc(NC(=O)CC2C(=O)N(C)C(=S)N2Cc2ccncc2)cc1 (stereo not given)	1.5	-5.2	·	·	-9.3	1	·
O=C(Nc1ccccc1N1CCOCC1)C1CCN(S(=O)(=O)c2ccc(F)cc2)CC1	-2.2	-9.9	92.8	98.3	49.5	1	·
Cc1cc(OC(C)C(N)=O)nc(-c2ccccc2)n1 (stereo not given)	-3.0	-13.0	·	·	0.7	1	·
CCOC(=O)C1CCN(CC(=O)Nc2cc(S(=O)(=O)N3CCOCC3)ccc2C)CC1	-0.9	-13.7	·	·	3.4	1	·
COc1cc2c(cc1NC(=S)NC(=O)c1c(OC)cccc1OC)oc1ccccc12	-1.8	-5.4	84.0	77.1	87.9*	1	45.9
Cc1c(OCc2ccccc2)cccc1OCc1ccccc1	1.4	-4.7	96.9	93.5	-1.1	1	·
COc1cccc(N2CCN(C(=O)c3nc4nc(C)cc(C)n4n3)CC2)c1	-6.1	-18.5	·	·	-10.3	1.1	·
CC(=O)Nc1cccc2c1C(=O)N(c1ccc(OC(C)=O)cc1)C2=O	-3.1	-8.7	·	·	-5.0	1	·
Cc1cccc(C)c1-n1nnnc1S(=O)(=O)Cc1ccccc1Cl	9.0	4.2	70.8	72.0	76.7*	0.9	-19.7
Cc1c(N(C(=O)c2ccccn2)C2(C(=O)NC3CCCCC3)CCCCC2)c(=O)n(-c2ccccc2)n1C	-4.3	-10.3	·	·	-6.0	1	·
Brc1cccc(-c2nnc3sc(CNC4CCCC4)cn23)c1	-3.7	-2.5	92.2	94.2	84.8*	1	?
CN(C)c1cc[n+](Cc2c(Cl)cccc2Cl)cc1	-0.2	-10.3	12.3	18.2	84.0*	1	-1.6
Fc1ccccc1C1c2[nH]c3ccccc3c2CCN1Cc1ccoc1 (stereo not given)	-4.8	-8.1	·	·	7.4	1	·
CCOC(=O)C1=NN(c2ccccc2)C2(S1)SC(C(C)=O)=C(C)N2c1ccccc1 (stereo not given)	-3.1	-4.3	79.2	77.5	61.4*	1	2.8
Cc1cc(C)cc(NC(=S)NC2CC3CCCC(C2)N3CC(C)C)c1 (stereo not given)	-2.4	-12.4	·	·	36.5	1	·
Nc1ccc(Oc2ccc([N+](=O)[O-])cc2[N+](=O)[O-])cc1	-2.6	-11.4	74.9	86.9	55.8*	1	7.0
CN1CCN(c2nc(N3CCN(c4ccccc4)CC3)ncc2F)CC1	-0.2	-5.9	25.0	48.0	65.0*	1	-10.9
N=c1c(-c2nc3ccccc3[nH]2)cc(C(=O)c2cccs2)nn1-c1ccc(Cl)cc1	·	·	·	·	91.4*	·	35.0
CCOCCCn1c(=S)[nH]c2cc(C(=O)NCCCN(CC)CC)ccc2c1=O	0.2	-2.3	·	·	-11.3	1	·
CCCCn1c(N)c(N(CC)C(=O)c2cccc(OC)c2)c(=O)[nH]c1=O	-0.8	-8.6	·	·	-5.7	1	·
Cc1cccc(NCCC(=O)c2ccc(Br)cc2)c1	-1.7	-9.0	88.5	91.0	53.8*	1	-11.1
O=Cc1ccc(OC2OCCOC2Oc2ccc(C=O)cc2)cc1 (stereo not given)	-8.1	-10.5	91.5	89.2	53.2*	1.1	1.5
CCOC(=O)/C(C#N)=C\c1cccnc1	-1.9	-8.5	·	·	-4.4	1	·
CCCS(=O)(=O)c1c(S(=O)(=O)CCC)c2c3ccccc3ccn2c1C(=O)OC	1.1	-8.2	40.6	49.3	81.6*	1	0.0

Source: PubChem BioAssay
